From PubChem BioAssay
TLR4 MyD88 comp – blocks binding of human TLR4 to MyD88; 200,000 tested, 0.18% active; O00206+Q99836; HeLa CL3-4 TLR4/MyD88 BLA complementation, FRET ratio; inhibition, % at 8.4 µM; AID 861; in the data active = inhibition above about 25%;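 note: 0% = vehicle and 100% = reference inhibitor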
CHOP inhibitor – blocks CHOP induction under ER stress | CHO-K1 CHOP-promoter luciferase, tunicamycin-induced, 15-18 h | inhibition, % at 10 µM | 220,000 tested, 3.8% active | AID 2732;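 active = compounds that reduced the stress-induced luciferase reporter signal by more than about 70% of percent inhibition, limit read from the data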;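 note: 0% = tunicamycin plus vehicle and 100% = wells without tunicamycin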
NOD2 RIPK2 PPI – NOD2-RIPK2 protein interaction inhibition; inhibition, % at 4.98 µM; AID 624267; 360,000 tested, 0.38% active; O43353; CHO BLA complementation NOD2-RIPK2, CCF4 ratio; in the data active = inhibition above about 21%;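 note: 0% = vehicle only and 100% = reference blocker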
Target sequence (O43353 whole entry, looked up): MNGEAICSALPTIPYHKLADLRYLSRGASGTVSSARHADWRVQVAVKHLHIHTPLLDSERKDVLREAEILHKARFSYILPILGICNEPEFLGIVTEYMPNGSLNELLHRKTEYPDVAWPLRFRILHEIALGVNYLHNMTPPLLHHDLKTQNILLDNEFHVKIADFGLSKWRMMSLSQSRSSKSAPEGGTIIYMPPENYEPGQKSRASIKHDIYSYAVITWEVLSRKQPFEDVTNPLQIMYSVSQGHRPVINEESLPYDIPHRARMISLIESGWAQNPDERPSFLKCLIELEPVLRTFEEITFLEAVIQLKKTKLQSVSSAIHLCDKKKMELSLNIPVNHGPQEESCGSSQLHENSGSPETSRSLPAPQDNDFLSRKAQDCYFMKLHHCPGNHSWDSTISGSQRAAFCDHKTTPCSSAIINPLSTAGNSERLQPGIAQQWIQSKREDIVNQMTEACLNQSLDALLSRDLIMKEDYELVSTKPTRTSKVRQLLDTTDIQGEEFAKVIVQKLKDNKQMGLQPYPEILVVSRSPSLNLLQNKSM
CHOP UPR activ – apoptotic UPR (CHOP) activation | CHO-CHOP luciferase reporter, luminescence; percent of tunicamycin response over DMSO baseline | activation, % at 10 µM | 330,000 tested, 0.34% active | AID 449763;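 active = at 10 µM dose, activation of 40% or more, normalized to positive control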;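 note: 100% = tunicamycin at 10 µg/mL and 0% = DMSO alone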
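Material: CHO-CHOP cells, stable luciferase reporter of PERK-eIF2a-CHOP signalling; quantity: 500 reporter cells seeded per well; buffer or medium: F12 medium containing 10% fetal bovine serum; compound: one dose, 10 µM in 0.5% DMSO; incubation: 6 h compound treatment, 37 °C; measured by: Steady-Glo luciferase luminescence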
TLR9-MyD88 inh – blocks human TLR9 binding to MyD88; 340,000 tested, 0.21% active; CHO BLA complementation TLR9-MyD88, CCF4 FRET ratio; Q9NR96+Q99836; inhibition, % at 4.98 µM;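 active = inhibition above the mean over all tested compounds plus 3 SD, cut at about 21% in these data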;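 note: 0% = DMSO only wells and 100% = clavulanate BLA inhibitor control wells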
XBP1 UPR activ – activators of adaptive arm of unfolded protein response (XBP1); activation, % at 20 µM; 330,000 tested, 0.33% active; CHO-XBP1 luciferase reporter, IRE1-XBP1 UPR activation, luminescence; percent of tunicamycin response, DMSO as zero; AID 463104;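 active = versus positive control, 20 µM dose yields 30% or more activation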;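 note: 100% = tunicamycin at 10 µg/mL and 0% = DMSO only wells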
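Assay system: CHO-XBP1 luciferase reporter cells; Schedule: 6 h treatment, 37 °C; Detection: glow luminescence from Steady-Glo reagent; Benchmarks: high control tunicamycin 10 µg/mL final, low control DMSO vehicle only.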
CHOP confirm – confirmation of CHOP induction inhibitors | CHO-CHOP promoter luciferase reporter, tunicamycin-induced, luminescence | 2,100 tested, 45% active | AID 504437 | shares compounds with CHOP inhibitor | inhibition, % at 10 µM;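 active = mean of three repeat readings of reporter signal inhibition above a set limit, cut at about 70% in these data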;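 note: 0% = tunicamycin plus vehicle and 100% = wells lacking tunicamycin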
* marks the source's active call; other numbers are inactive results; nt = no result shown. Many of the other results were omitted from the sample, so hits are more common in it than they were.

SMILES | TLR4 MyD88 comp | CHOP inhibitor | NOD2 RIPK2 PPI | CHOP UPR activ | TLR9-MyD88 inh | XBP1 UPR activ | CHOP confirm
COc1ccc(-c2n[nH]c(C)c2-c2cnn(-c3ccccc3)c2)c(O)c1C | -6 | 99* | -2 | 2 | -2 | 1 | 3
CCOC(=O)/C(=C/c1ccc(OC(=O)c2ccccc2)cc1)C(C)=O | -9 | 101* | -13 | 4 | 3 | 18 | -30
O=c1[nH]c(NNC(=S)NC2CCCCC2)nc2c1C1(CCCC1)Cc1ccccc1-2 | nt | 103* | 5 | 2 | -10 | -1 | 110*
Cc1ccc(-c2nc(-c3ccccn3)no2)cc1 | -61 | nt | -4 | -10 | -1 | -10 | 124*
Cc1cccc(N(C(=O)CNC(=O)c2ccco2)C(C(=O)NC2CCCCC2)c2cccnc2)c1 (centres undefined) | nt | nt | -11 | 0 | 2 | -6 | nt
CC1CCCC(C)N1CC(O)COc1c(F)cc(Br)cc1F (centres undefined) | -12 | -4 | -11 | -2 | -3 | -3 | nt
CS(=O)(=O)N(CC(=O)N/N=C/c1cccc2c1OCCO2)c1ccccc1Br | 9 | 16 | -2 | -1 | -3 | -4 | nt
CCCc1ccc(C(=O)NNC(=O)c2ccc(Br)cc2)cc1 | 7 | 99* | -3 | 0 | 4 | -2 | 42
Cc1ccc(-c2ccc(/C=C3\C(=O)ON=C3c3ccccc3)o2)c([N+](=O)[O-])c1 | 14 | 111* | 3 | 25 | 3 | -3 | 80*
NS(=O)(=O)c1ccc(CCNc2ncnc3sccc23)cc1 | 4 | nt | -3 | -2 | -4 | -1 | nt
CC(=O)NCCCNS(=O)(=O)c1ccc(C)cc1 | -9 | 22 | -11 | -2 | 3 | 3 | nt
Cc1ccc(N2CC(C(=O)OCC(=O)NNC(=O)c3ccccc3)CC2=O)cc1 (centres undefined) | nt | nt | -9 | 1 | -9 | 0 | nt
COC(=O)C[C@H]1C[C@H]2c3cc(NC(=O)Cc4ccncc4)ccc3O[C@H]2[C@@H](CO)O1 | nt | nt | -7 | nt | -15 | nt | nt
Cn1c(=O)c2cc(NC(=O)NCCc3cccs3)ccc2n1Cc1ccccc1 | nt | nt | -4 | nt | nt | nt | nt
Cc1ccccc1OCc1nc(-c2ccccc2)no1 | 7 | 100* | -3 | 6 | -6 | 3 | 0
CC(C)(C)c1cc(-c2nc(N)nc(N)n2)cc(C(C)(C)C)c1 | -9 | 103* | -2 | 1 | -6 | -2 | 57
O=C(CSCc1ccc(Br)cc1)NCc1ccccn1 | -14 | 6 | -3 | 0 | -10 | 2 | nt
CCCCNc1ccc(C(CC(N)=O)NC(=O)Cc2cccc3ccccc23)cc1[N+](=O)[O-] (centres undefined) | nt | 104* | -6 | 0 | -2 | -2 | 26
COc1cccc(N=Nc2c(N)[nH]n3c(=O)cc(-c4ccccc4)nc23)c1 | 1 | 67 | 4 | 9 | -3 | -1 | nt
Cc1ccc(C(C)C)c2c1C(c1ccc3c(c1)OCO3)CC(=O)O2 (centres undefined) | nt | nt | 0 | 3 | 1 | 2 | nt
CCNC(=O)C1CC(=O)N(CCCc2ccccc2)C(=Nc2ccccc2)S1 (centres undefined) | nt | -1 | -7 | -1 | 6 | 1 | nt
O=C(/C=C/c1ccccc1)NC(NC(=S)Nc1cc(Cl)ccc1Cl)C(Cl)(Cl)Cl (centres undefined) | 6 | 56 | -11 | 22 | -4 | 4 | nt
Cc1ccccc1NC(=O)C(=Cc1ccc(C(=O)O)cc1)C(=O)Nc1ccccc1C | -3 | 103* | 3 | nt | -2 | nt | -22
O=c1[nH]cnc2scc(-c3ccc(-c4ccccc4)cc3)c12 | 7 | 96* | -2 | nt | 4 | nt | -3
COc1ccccc1C1(O)C(=O)Nc2ccccc21 (centres undefined) | nt | nt | 9 | 0 | 0 | -4 | nt
SMILES | TLR4 MyD88 comp | CHOP inhibitor | NOD2 RIPK2 PPI | CHOP UPR activ | TLR9-MyD88 inh | XBP1 UPR activ | CHOP confirm
Cc1ccc(N(CC(=O)Nc2cc(Cl)ccc2Oc2ccccc2)S(C)(=O)=O)c(C)c1 | -14 | -2 | 1 | -2 | -3 | -6 | nt
CCc1ccc(OCCNC(=O)c2ccccc2SCc2ccccc2)cc1 | 1 | 99* | -14 | -2 | -2 | 1 | 91*
Cc1ccc(C(C)C)c(OCc2n[nH]c(=S)o2)c1 | -2 | 35 | -2 | 1 | 1 | -1 | nt
Cc1cccc(CNc2ccc(C(CC(N)=O)NC(=O)Cc3cccc4ccccc34)cc2[N+](=O)[O-])c1 (centres undefined) | nt | 105* | 7 | 1 | 5 | -1 | 17
Cc1ccc(C(=O)N2C(=S)C(c3ccc(F)cc3)=NC23CCN(C)CC3)cc1 | -10 | 98* | 6 | 6 | -2 | 8 | 16
COc1ccccc1N1CCN(/N=C/c2cccc(Cl)c2)CC1 | nt | nt | 5 | 5 | 1 | -2 | nt
CC(=O)c1cccc(NC(=O)C2CCN(S(C)(=O)=O)CC2)c1 | 5 | 10 | 4 | -2 | -24 | -1 | nt
CCc1ccc(OCc2n[nH]c(=S)n2C(C)CCCC(C)C)cc1 (centres undefined) | -5 | 105* | 0 | 0 | -5 | -2 | 113*
COc1cccc(NC(=O)CSc2nnc(-c3cc(C)n(-c4ccccc4)c3C)o2)c1 | 5 | 98* | 5 | -8 | 10 | -4 | 85*
CCOC(=O)c1c(C)[nH]c(C(=O)COC(=O)C2CC(=O)N(Cc3ccccc3)C2)c1C (centres undefined) | 2 | 101* | -4 | 1 | 1 | -1 | 6
Cc1cc(/C=N/n2cnnc2)c(C)n1-c1ccc(OCc2ccc(Cl)cc2)cc1 | 0 | 99* | -4 | 17 | -2 | 3 | 91*
CC(C)NC(=O)CSc1nnc(-c2ccc(F)cc2)c2ccccc12 | -8 | 36 | -5 | -1 | -4 | -3 | nt
Cc1cccc(NC(=O)/C(=C\c2ccc([N+](=O)[O-])o2)NC(=O)c2ccc(Cl)cc2)c1 | 3 | 101* | -8 | nt | 6 | nt | 10
Cc1ccc(-n2c(SCC(=O)Nc3nccs3)nc3c(c2=O)SCC3)cc1 | 5 | 24 | -9 | 2 | -4 | 9 | nt
O=C(N/N=C/c1ccccc1O)NC12CC3CC(CC(C3)C1)C2 | nt | nt | 5 | 4 | 5 | 8 | nt
O=C(NCc1ccc2c(c1)OCO2)c1ccccc1Cl | nt | nt | -4 | 4 | 0 | 1 | nt
O=S1(=O)C[C@H](N2CCC(Cc3ccccc3)CC2)[C@@H](COCc2ccccc2)N1 | nt | nt | 0 | nt | nt | nt | nt
CN(C)Cc1cc(C(C)(C)c2cc(CN(C)C)c(O)c(CN(C)C)c2)cc(CN(C)C)c1O | 17 | 6 | -2 | 0 | -7 | -1 | nt
CC(C)C[C@H](NC(=O)c1[nH]cnc1C(=O)N[C@@H](C)C(=O)OC(C)(C)C)C(=O)OC(C)(C)C | nt | 104* | -4 | 1 | -4 | -4 | 134*
